For assay [1], the target named is Beta-secretase 1 (Homo sapiens) (UniProt P56817). Kind of assay: Inhibition of BACE1 (unknown origin) at <100 nM using Rh-EVNLDAEFK-Quencher as substrate after 60 mins by fluorescence spectroscopy. Put shortly: (§1)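 Enzyme tested across a concentration series, with isoliquiritigenin as the reference drug. Activity is reported as percent inhibition.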
Assay [2] shares this target. Kind of assay: Inhibition of BACE1 (unknown origin) at 100 uM using Rh-EVNLDAEFK-Quencher as substrate after 60 mins by fluorescence spectroscopy relative to control. Put shortly:
as §1

Assay [3] shares this target. The assay can be described thus: Inhibition of BACE1 (unknown origin) at 1 to 100 uM using Rh-EVNLDAEFK-Quencher as substrate after 60 mins by fluorescence spectroscopy. The gist of the method:
as §1

Assay [4] has the same target. The assay can be described thus: Inhibition of BACE1 in human SH-SY5Y cells assessed as decrease in amyloid beta (1 to 42) production at 1000 uM after 24 hrs by ELISA relative to control. The class given is cell-based. The gist of the method:
(§2)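 SH-SY5Y cells were exposed to the compound, and released Aβ40 and Aβ42 were quantified separately as percent of untreated control. Isoliquiritigenin was run in parallel as the reference drug.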

For assay [5] the target is unchanged. The assay can be described thus: Inhibition of BACE1 in human SH-SY5Y cells assessed as decrease in amyloid beta (1 to 42) production after 24 hrs by ELISA relative to control. The class given is cell-based. The gist of the method: as §2
Assay [6] has the same target. The assay can be described thus: Inhibition of BACE1 in human SH-SY5Y cells assessed as decrease in amyloid beta (1 to 40) production after 24 hrs by ELISA relative to control. The class given is cell-based. The gist of the method:
as §2

The target is the same in assay [7]. Kind of assay: Inhibition of BACE1 in human SH-SY5Y cells assessed as decrease in amyloid beta (1 to 40) production at 1000 uM after 24 hrs by ELISA relative to control. The class given is cell-based. The gist of the method:
as §2

This is an account of results in ChEMBL document CHEMBL4020787, “Lodopyridones B and C from a marine sediment-derived bacterium Saccharomonospora sp” (Bioorg Med Chem Lett, 2017).

Active and inactive are the calls of the source. The rule behind the calls is not given here.

Chain of Beta-secretase 1 (Homo sapiens) (P56817 whole entry): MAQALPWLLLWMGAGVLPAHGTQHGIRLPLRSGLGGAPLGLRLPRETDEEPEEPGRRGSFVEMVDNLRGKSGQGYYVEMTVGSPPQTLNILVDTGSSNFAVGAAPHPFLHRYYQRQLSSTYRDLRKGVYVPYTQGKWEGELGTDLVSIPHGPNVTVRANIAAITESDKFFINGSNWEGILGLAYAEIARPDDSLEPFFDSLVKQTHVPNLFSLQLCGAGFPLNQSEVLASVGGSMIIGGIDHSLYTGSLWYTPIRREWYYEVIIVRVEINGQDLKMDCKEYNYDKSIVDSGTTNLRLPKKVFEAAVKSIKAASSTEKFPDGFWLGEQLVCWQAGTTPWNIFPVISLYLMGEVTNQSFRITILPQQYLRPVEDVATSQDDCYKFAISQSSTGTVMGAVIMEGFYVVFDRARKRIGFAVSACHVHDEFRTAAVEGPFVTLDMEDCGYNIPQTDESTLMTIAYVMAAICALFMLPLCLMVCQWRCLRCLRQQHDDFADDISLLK

With `COc1c(-c2csc(-c3ccc4cc(Cl)ccc4n3)n2)n(C)c(C(=O)NCCO)c([S+](C)[O-])c1=O` (stereo not drawn), in assay [1], the inhibition result is “inactive”. Also, the inhibition in assay [2] was 51%; in assay [3], “Dose-dependent effect”.
On to `COc1c(-c2csc(-c3ccc4cc(Cl)ccc4n3)n2)n(C)c(C(=O)NCCOC(C)=O)c(SC)c1=O`, for which the inhibition was 49% in assay [4]; “Dose-dependent effect” in assay [5]; “Dose-dependent effect” in assay [6]; 60% in assay [2]; 41% in assay [7]; “Dose-dependent effect” in assay [3]. In assay [1], the inhibition entry is “inactive”.
On to `COc1c(-c2csc(-c3ccc4cc(Cl)ccc4n3)n2)n(C)c(C(=O)NCCO)c(SC)c1=O`, for which the inhibition entry in assay [1] is “inactive”. Also, the results for the inhibition in assay [2] and in assay [3] were 42% and “Dose-dependent effect”, respectively.
